Assay outcomes as filed in PubChem.
The list is not random: actives were taken first. Their share in the collection is about 2.4%.
TbHK1 inh – T. brucei hexokinase 1 inhibition; recombinant TbHK1, G6PDH-coupled NADH A340; AID 1430; 0.11% of 220,000 active; inhibition, % at 10 µM;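 active means inhibition of 50% or more in the single-dose primary screen; inactive means inhibition below 50%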
EP2 modulator – EP2 receptor (human) modulation | P43116 | induction, % at 25 µM | EP2-expressing cells, cAMP HTRF FRET, PGE2 co-stimulation | 0.83% of 260,000 active | AID 940;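 active means compounds whose cAMP rise, as percent of the full-agonist control response, exceeds 60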;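 further: rat C6 glioma line stably carrying human EP2 under a CMV promoter; the protocol text gives 20 µM as final concentration; 100% = response of wells given 1 µM PGE2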
Target sequence (P43116 whole entry, looked up): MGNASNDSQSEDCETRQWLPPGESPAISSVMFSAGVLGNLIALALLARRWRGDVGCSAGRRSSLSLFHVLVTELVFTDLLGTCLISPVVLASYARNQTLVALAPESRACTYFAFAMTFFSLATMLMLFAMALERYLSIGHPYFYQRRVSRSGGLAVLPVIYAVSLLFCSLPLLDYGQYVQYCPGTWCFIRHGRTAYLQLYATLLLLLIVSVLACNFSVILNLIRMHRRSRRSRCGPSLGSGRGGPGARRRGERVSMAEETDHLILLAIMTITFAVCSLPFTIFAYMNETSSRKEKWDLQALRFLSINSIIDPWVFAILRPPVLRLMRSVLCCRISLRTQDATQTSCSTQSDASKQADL
Efa HMGR inh – blocks class II HMG-CoA reductase of Enterococcus faecalis. purified E. faecalis HMGR, NADPH absorbance 340 nm kinetic. inhibition, % at 10 µM. 0.41% of 190,000 active;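 active means inhibition above a set limit, the median over all tested compounds plus 3 SD, cut at about 9.5% in these data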;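 further: enzyme runs in reverse so mevalonate oxidation gives rising NADPH absorbance; 0% = complete reaction with DMSO and 100% = background rate lacking mevalonate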
b-catenin transl – alters nuclear translocation of beta-catenin in HeLa cells; AID 1665; 0.3% of 190,000 active; nuclear translocation activity, % at 5 µM; immunofluorescence imaging;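 active means nuclear translocation activity above 50% at 5 µM, with a well cell count of 50 or more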;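 further: per-cell ratio of nuclear to cytoplasmic median beta-catenin stain intensity; plate controls were DMSO negative control for no effect and GSK-3 inhibitor IX positive control for full effect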
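assay system = human HeLa cells, endogenous beta-catenin | times = compound treatment 24 h, 37°C, 5% CO2 | detection = Anti-beta-catenin immunofluorescence on PFA-fixed, Triton-permeabilized cells, DAPI nuclei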
PGE2 EP2 inh – blocks the human prostaglandin E2 receptor EP2; P43116; inhibition, % at 25 µM; 0.52% of 260,000 active; C6 glioma cells expressing human EP2, cAMP TR-FRET; cells stimulated with saturating PGE2; AID 1422;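 active means percent inhibition above 40 after rounding to a whole number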;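 further: rat C6 glioma host cells with rolipram phosphodiesterase inhibitor present; the protocol text gives 20 µM as final concentration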
MT stabilize HCS – microtubule stabilizers in HeLa cells; 0.83% of 200,000 active; HeLa tubulin immunostaining HCS, 24 h; share of cells brighter than vehicle mean+2SD; % tubulin-high responders, % at 10 µM;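 active means plate Z-score above 3 for both tubulin-high and condensed-nucleus cell shares, with cell loss under 80%, at 10 µM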;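 further: anti alpha tubulin signal scored within the nucleus-defined area of each cell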
An asterisk follows results filed as active; . = not tested or not shown; ! = not active in a repeat.

SMILES	TbHK1 inh	EP2 modulator	Efa HMGR inh	b-catenin transl	PGE2 EP2 inh	MT stabilize HCS
O=C(NC1CCCCC1)C(c1ccccn1)N(C(=O)Cc1cccs1)c1cccc2ccccc12 (stereo not given)	.	8	.	.	9	.
Fc1cccc(F)c1-n1c(CN2CCCCC2)csc1=S	-5	39	-3	-2	6	16*
CC[C@H](Cn1ncc2ccccc2c1=O)NC(=O)Cc1ccc2c(c1)OCO2	.	-21	.	.	.	.
Cc1ccc(S(=O)(=O)/N=C2/C=C(Sc3ncn[nH]3)C(=O)c3ccccc32)c(C)c1	20	-61	13*	-1	54*	2
CC(C)c1nc2sc3c(=O)[nH]cnc3c2c2c1CCC2	-1	54	-2	0	6	6
CCCCCCn1c(CN2CCC(C)CC2)nc2c1c(=O)n(C)c(=O)n2C	-1	63*	4	-1	6	4
Cc1cc(C)c2nc(Cl)c(CN(Cc3ccco3)C(=O)Nc3ccccc3C)cc2c1	4	25	2	-1	12	21*
COc1cccc(C(=O)N2CCCc3ccccc32)c1	5	28	-5	1	6	3
CCN1CCN(c2ccc(NC(=O)c3ccc([N+](=O)[O-])o3)cc2Cl)CC1	-12	-156	-6	2	116*!	26
COC1(OC)N=C(NC(=O)Nc2ccccc2)C2(C#N)C(c3ccccc3)C12C#N (stereo not given)	4	.	14*	-2	13	2
Cc1cc2c(cc3c(=O)n(CC(=O)NCCc4ccccc4)nc(C)n32)o1	.	-42	.	.	3	.
COc1cccc(C(=O)N/N=C/C(Br)=C/c2ccccc2)c1	-23	5	3	60*	4	23*
c1ccc2c(CN3CCN(Cc4c[nH]c5ccccc45)CC3)c[nH]c2c1	.	-21	.	.	62*	.
COc1ccc(N(CC(=O)NC2CCCCC2)C(=O)c2ccc(-c3ccccc3)[nH]2)cc1	.	24	.	.	9	.
Clc1cccc(CN2CCC(Cc3ccccc3)CC2)c1	5	-13	14*	0	8	2
CCOc1ccc(S(=O)(=O)Oc2ccc3ccccc3c2)cc1	0	-88	0	1	5	17*
COc1ccc(C(=O)CSc2nnc(-c3ccoc3C)n2Cc2ccco2)cc1	.	12	.	.	10	.
COc1ccc(NC(=O)c2cc(-c3ccccc3OC)on2)cc1	3	-4	-2	145*	8	51*
Cc1nc(NC(=O)c2ccco2)sc1C(=O)Nc1ccc(Br)cc1	13	-30	0	0	13	6
O=C1OC(c2ccccc2)=N/C1=C1\OC(=O)c2ccccc21	.	-7	.	.	14	.
COc1ccccc1-c1cc(C(F)(F)F)nc(S(=O)(=O)CCCC(=O)O)n1	-19	41	12*	.	8	1
CCOc1cc(C2C3=C(CCCC3=O)Nc3ccc4ncccc4c32)ccc1O (stereo not given)	-8	16	12*	1	4	3
CN(C)S(=O)(=O)c1cccc(-n2sc3ccccc3c2=O)c1	86*	-48	-5	-2	5	10
COc1cc(NS(=O)(=O)c2ccc(C)cc2C)cc(OC)c1OC	-3	-32	-8	7	14	22*
COC(=O)c1cccc(NC(=O)CSc2nnnn2-c2ccc3c(c2)OCCO3)c1	.	-77	.	.	13	.
SMILES	TbHK1 inh	EP2 modulator	Efa HMGR inh	b-catenin transl	PGE2 EP2 inh	MT stabilize HCS
CSc1nc(C)c2c(n1)N(c1ccc(F)cc1)CC2	-8	32	-6	-1	13	0
O=C(Cn1cc(C(=O)C(F)(F)F)c2ccccc21)N1CCOCC1	-13	-4	14*	1	3	3
CCOc1ccccc1CN(C(=O)c1cc2sccc2n1C)C1CC(C)(C)NC(C)(C)C1	.	-22	.	.	17	.
Cc1nnc(NC(=O)CSc2nc(Cc3ccccc3)nc3ccccc23)s1	.	10	.	.	10	.
CCCc1nnc(NC(=O)CCCOc2ccc(Cl)cc2)s1	.	0	.	.	7	.
CCOc1ccc(CN(C(=O)c2oc3cc(C)ccc3c2C)C2CCS(=O)(=O)C2)cc1 (stereo not given)	-8	52	-8	.	5	41*
CC(C)c1ccc(C2C3=C(CCCC3=O)NC3=C2C(=O)CCC3)cc1	.	-37	.	.	12	.
CCCCOc1ccccc1NC(=O)Cn1c(-c2nonc2N)nc2ccccc21	-1	13	0	0	12	27*
CS(=O)(=O)Nc1ccc(Cc2ccc(NS(C)(=O)=O)cc2)cc1	2	3	-1	.	5	5
NC(N)=Nc1ccc(-c2ccc(N=C(N)N)cc2)cc1	.	17	.	.	48*	.
N#Cc1cc2cc3c(cc2nc1SCC(=O)NCc1ccccc1)OCCO3	.	48	.	.	43*	.
